From the M2OR odorant receptor database

Tests used:
Conditions in all cases: stereoisomer not certain
[1] = system: OR1A1 G108A N109K A154T N155S
Outline: (§1)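 Values were gathered from published papers (main text and supplementary material), with extra details requested from the original authors when needed, and checked for typos and inconsistencies. Each receptor–molecule pair is called responsive (active) if the original authors judged the measured signal statistically different from baseline, and non-responsive (inactive) otherwise. Assay methods varied by source, often transient mammalian cell-line luciferase assays. Recorded details include cell line, G-protein, co-transfected protein and tags.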

[2] = system: OR1A1 G108A N109K
Outline: as §1

[3] = system: OR1A1 G108A
Outline: as §1

[4] = system: OR1A1 I114T
Outline: as §1

[5] = system: OR1A1 I205V
Outline: as §1

[6] = system: OR1A1 N109K
Outline: as §1

[7] = system: OR1A1 T110A
Outline: as §1

[8] = system: OR1A1 T277V
Outline: as §1

[9] = system: OR1A1 T99M
Outline: as §1

[10] = system: OR1A1 V254T
Outline: as §1

Measured: odorant receptor agonist call

Chain of OR1A1 V254T (as listed by the source, stated change not applied): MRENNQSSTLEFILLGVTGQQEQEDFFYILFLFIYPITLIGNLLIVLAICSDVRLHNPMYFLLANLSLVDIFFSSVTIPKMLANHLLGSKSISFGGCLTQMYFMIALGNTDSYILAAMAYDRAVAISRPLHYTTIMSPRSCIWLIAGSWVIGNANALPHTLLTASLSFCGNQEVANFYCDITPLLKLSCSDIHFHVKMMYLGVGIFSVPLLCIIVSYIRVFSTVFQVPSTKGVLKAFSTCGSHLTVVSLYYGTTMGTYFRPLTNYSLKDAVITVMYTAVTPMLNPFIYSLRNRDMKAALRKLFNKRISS
Chain of OR1A1 G108A (as listed by the source, stated change not applied): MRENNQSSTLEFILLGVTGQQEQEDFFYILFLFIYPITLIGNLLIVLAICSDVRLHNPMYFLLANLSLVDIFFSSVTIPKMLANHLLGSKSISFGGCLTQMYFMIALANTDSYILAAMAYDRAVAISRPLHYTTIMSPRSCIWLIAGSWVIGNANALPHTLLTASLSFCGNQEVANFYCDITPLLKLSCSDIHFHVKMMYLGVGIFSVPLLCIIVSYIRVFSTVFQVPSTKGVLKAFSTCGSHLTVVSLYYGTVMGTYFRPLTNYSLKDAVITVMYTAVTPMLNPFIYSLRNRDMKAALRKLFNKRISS
Chain of OR1A1 I114T (as listed by the source, stated change not applied): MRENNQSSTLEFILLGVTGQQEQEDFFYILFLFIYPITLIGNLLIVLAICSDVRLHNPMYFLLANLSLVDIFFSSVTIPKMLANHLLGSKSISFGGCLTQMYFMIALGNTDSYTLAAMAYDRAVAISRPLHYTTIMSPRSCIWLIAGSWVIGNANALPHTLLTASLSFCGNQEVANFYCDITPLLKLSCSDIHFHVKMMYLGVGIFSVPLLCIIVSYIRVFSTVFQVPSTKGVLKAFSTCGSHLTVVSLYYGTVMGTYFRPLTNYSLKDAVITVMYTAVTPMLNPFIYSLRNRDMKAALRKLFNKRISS
Chain of OR1A1 N109K (as listed by the source, stated change not applied): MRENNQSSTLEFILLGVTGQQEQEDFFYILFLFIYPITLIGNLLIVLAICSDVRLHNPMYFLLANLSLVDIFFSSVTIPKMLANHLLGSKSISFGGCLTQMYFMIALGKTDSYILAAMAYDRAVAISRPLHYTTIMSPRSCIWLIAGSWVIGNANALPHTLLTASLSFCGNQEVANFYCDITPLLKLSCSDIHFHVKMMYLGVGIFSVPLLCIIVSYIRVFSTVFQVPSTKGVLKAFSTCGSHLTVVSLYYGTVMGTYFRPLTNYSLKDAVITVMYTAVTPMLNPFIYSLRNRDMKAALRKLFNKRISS
Chain of OR1A1 T277V (as listed by the source, stated change not applied): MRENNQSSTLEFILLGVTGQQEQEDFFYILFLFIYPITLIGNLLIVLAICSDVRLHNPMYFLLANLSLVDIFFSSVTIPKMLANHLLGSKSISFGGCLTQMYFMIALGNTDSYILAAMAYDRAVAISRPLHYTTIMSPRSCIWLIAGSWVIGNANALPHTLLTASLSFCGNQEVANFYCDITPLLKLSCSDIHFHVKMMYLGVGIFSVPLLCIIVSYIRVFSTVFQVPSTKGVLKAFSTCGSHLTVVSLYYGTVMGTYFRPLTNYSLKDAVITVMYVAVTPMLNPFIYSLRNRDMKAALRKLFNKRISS
Chain of OR1A1 I205V (as listed by the source, stated change not applied): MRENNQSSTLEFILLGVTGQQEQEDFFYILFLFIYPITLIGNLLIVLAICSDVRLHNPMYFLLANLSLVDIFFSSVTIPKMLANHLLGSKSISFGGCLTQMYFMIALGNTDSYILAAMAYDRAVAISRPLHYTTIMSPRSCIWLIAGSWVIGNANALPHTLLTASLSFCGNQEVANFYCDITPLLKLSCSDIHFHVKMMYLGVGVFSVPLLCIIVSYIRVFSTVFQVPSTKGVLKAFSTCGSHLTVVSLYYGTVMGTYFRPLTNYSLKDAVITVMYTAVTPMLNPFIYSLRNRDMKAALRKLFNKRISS
Chain of OR1A1 T110A (as listed by the source, stated change not applied): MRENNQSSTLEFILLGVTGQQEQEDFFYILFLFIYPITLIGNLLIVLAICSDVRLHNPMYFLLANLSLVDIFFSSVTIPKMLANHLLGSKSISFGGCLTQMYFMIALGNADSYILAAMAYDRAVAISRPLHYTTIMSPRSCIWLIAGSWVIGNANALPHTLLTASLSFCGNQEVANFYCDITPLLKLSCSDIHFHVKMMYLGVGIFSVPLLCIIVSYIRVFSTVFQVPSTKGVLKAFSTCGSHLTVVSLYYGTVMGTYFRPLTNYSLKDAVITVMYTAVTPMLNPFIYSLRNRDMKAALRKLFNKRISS
Chain of OR1A1 T99M (as listed by the source, stated change not applied): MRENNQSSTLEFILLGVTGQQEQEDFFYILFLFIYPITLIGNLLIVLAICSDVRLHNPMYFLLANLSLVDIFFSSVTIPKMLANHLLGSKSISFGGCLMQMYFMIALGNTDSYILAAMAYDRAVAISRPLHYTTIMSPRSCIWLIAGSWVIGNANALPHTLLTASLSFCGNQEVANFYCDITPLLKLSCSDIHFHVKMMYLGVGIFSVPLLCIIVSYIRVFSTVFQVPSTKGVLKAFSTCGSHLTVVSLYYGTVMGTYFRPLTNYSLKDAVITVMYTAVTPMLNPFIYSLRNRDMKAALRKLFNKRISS

CC(C)=CCCC(C)CCO (stereo not given)
inactive: [1] | [2] | [3] | [6]
active: all other assays above
